Columns and labels:
[1] = Cytotoxicity against mrp-1/mdr-1 overexpressing human CEM-DNR-bulk cells assessed as cell growth inhibition after 72 hrs by MTS assay; type: functional, cell-based
In short: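 Cells were exposed to compound for 3 days, then stained with MTS as a quantitative metabolic read-out.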

A549 = experiment: Cytotoxicity against human A549 cells assessed as cell growth inhibition after 72 hrs by MTS assay; type: functional, cell-based; conditions: A549, 72 h
In short: (§1)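 Cells were exposed to compound for 3 days, then stained with MTS as a quantitative metabolic read-out. IC50 is the concentration that inhibits cell growth by 50%.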

CCRF-CEM [2] = experiment: Cytotoxicity against human CCRF-CEM cells assessed as cell growth inhibition after 72 hrs by MTS assay
HCT-116 [3] = experiment: Cytotoxicity against human HCT116 cells assessed as cell growth inhibition after 72 hrs by MTS assay; type: functional, cell-based; conditions: HCT-116, 72 h; in short: as §1
HeLa S3 = experiment: Cytotoxicity against human HeLaS3 cells assessed as reduction in cell viability after 72 hrs by XTT assay; type: functional, cell-based; conditions: HeLa S3, 72 h
In short: (§2)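 Cells were incubated with compound for 3 days. Viability was then measured with the XTT tetrazolium assay.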

Hepatitis C virus [4] = experiment: Anti-HCV activity against Hepatitis C virus genotype 1b infected in human Huh7 replicon cells after 96 hrs by luciferase reporter gene assay; type: functional, cell-based, Hepacivirus hominis; conditions: Huh-7, 96 h
HepG2 = experiment: Cytotoxicity against human HepG2 cells assessed as reduction in cell viability after 72 hrs by XTT assay; type: functional, cell-based; conditions: HepG2, 72 h; in short: as §2
BJ = experiment: Cytotoxicity against human BJ cells assessed as cell growth inhibition after 72 hrs by MTS assay; type: cell-based; in short: as §1
U2OS = experiment: Cytotoxicity against human U2OS cells assessed as cell growth inhibition after 72 hrs by MTS assay; type: functional, cell-based
K562 = experiment: Cytotoxicity against human K562 cells assessed as cell growth inhibition after 72 hrs by MTS assay; type: functional, cell-based; conditions: K562, 72 h; in short: as §1
HL-60 = experiment: Cytotoxicity against human HL60 cells assessed as reduction in cell viability after 72 hrs by XTT assay; type: functional, cell-based; conditions: HL-60, 72 h; in short: as §2
[5] = Cytotoxicity against human K562-TAX cells assessed as cell growth inhibition after 72 hrs by MTS assay; type: functional, cell-based; in short: as §1
HCT-116 [6] = experiment: Cytotoxicity against p53 deficient human HCT116 cells assessed as cell growth inhibition after 72 hrs by MTS assay; type: functional, cell-based; conditions: HCT-116, 72 h; in short: as §1
MRC5 = experiment: Cytotoxicity against human MRC5 cells assessed as cell growth inhibition after 72 hrs by MTS assay; type: cell-based; conditions: MRC5, 72 h; in short: as §1
[7] = Cytotoxicity against human HuH7 cells; type: cell-based, Huh-7
Hepatitis C virus [8] = experiment: Anti-HCV activity against Hepatitis C virus genotype 2a infected in human Huh7 replicon cells after 96 hrs by luciferase reporter gene assay; type: functional, cell-based, Hepacivirus hominis; conditions: Huh-7, 96 h
CCRF-CEM [9] = experiment: Inhibition of RNA synthesis in human CCRF-CEM cells assessed as decrease in BrU incorporation by measuring synthesized RNA levels at IC50 after 24 hrs by propidium iodide staining-based flow cytometric method (reference value: 53.09%); type: functional
CCRF-CEM [10] = experiment: Inhibition of mitosis in human CCRF-CEM cells assessed as pH3Ser10 positive cells after 24 hrs by flow cytometric analysis; type: functional, cell-based
CCRF-CEM [11] = experiment: Cell cycle arrest in human CCRF-CEM cells assessed as accumulation at S phase at 5 times IC50 after 24 hrs by propidium iodide staining-based flow cytometric analysis (reference value: 44.20%); type: functional
CCRF-CEM [12] = experiment: Inhibition of DNA synthesis in human CCRF-CEM cells assessed as decrease in BrdU incorporation by measuring synthesized DNA levels at IC50 after 24 hrs by propidium iodide staining-based flow cytometric analysis (reference value: 52.66%); type: functional
CCRF-CEM [13] = experiment: Cell cycle arrest in human CCRF-CEM cells assessed as accumulation at S phase at IC50 after 24 hrs by propidium iodide staining-based flow cytometric analysis (reference value: 44.20%); type: functional
CCRF-CEM [14] = experiment: Cell cycle arrest in human CCRF-CEM cells assessed as accumulation at G0/G1 phase at IC50 after 24 hrs by propidium iodide staining-based flow cytometric analysis (reference value: 41.11%); type: functional
CCRF-CEM [15] = experiment: Cell cycle arrest in human CCRF-CEM cells assessed as accumulation at G2/M phase at IC50 after 24 hrs by propidium iodide staining-based flow cytometric analysis (reference value: 14.70%); type: functional
CCRF-CEM [16] = experiment: Cell cycle arrest in human CCRF-CEM cells assessed as accumulation at G0/G1 phase at 5 times IC50 after 24 hrs by propidium iodide staining-based flow cytometric analysis (reference value: 41.11%); type: functional
CCRF-CEM [17] = experiment: Cell cycle arrest in human CCRF-CEM cells assessed as accumulation at G2/M phase at 5 times IC50 after 24 hrs by propidium iodide staining-based flow cytometric analysis (reference value: 14.70%); type: functional
CCRF-CEM [18] = experiment: Inhibition of mitosis in human CCRF-CEM cells assessed as pH3Ser10 positive cells at IC50 after 24 hrs by flow cytometric analysis (reference value: 1.74%); type: functional
CCRF-CEM [19] = experiment: Inhibition of DNA synthesis in human CCRF-CEM cells assessed as decrease in BrdU incorporation by measuring synthesized DNA levels at 5 times IC50 after 24 hrs by propidium iodide staining-based flow cytometric analysis (reference value: 52.66%); type: functional
CCRF-CEM [20] = experiment: Induction of apoptosis in human CCRF-CEM cells assessed as accumulation at subG1 phase at IC50 after 24 hrs by propidium iodide staining-based flow cytometric analysis (reference value: 2.32%); type: functional
CCRF-CEM [21] = experiment: Induction of apoptosis in human CCRF-CEM cells assessed as accumulation at subG1 phase at 5 times IC50 after 24 hrs by propidium iodide staining-based flow cytometric analysis (reference value: 2.32%); type: functional
CCRF-CEM [22] = experiment: Inhibition of RNA synthesis in human CCRF-CEM cells assessed as decrease in BrU incorporation by measuring synthesized RNA levels at 5 times IC50 after 24 hrs by propidium iodide staining-based flow cytometric method (reference value: 53.09%); type: functional
CCRF-CEM [23] = experiment: Inhibition of mitosis in human CCRF-CEM cells assessed as pH3Ser10 positive cells at 5 times IC50 after 24 hrs by flow cytometric analysis (reference value: 1.74%); type: functional

OC[C@H]1O[C@@H](n2c3ncnc(-c4cc5ccccc5o4)c3c3ccsc32)[C@H](O)[C@@H]1O
IC50 [1]: 20.6 µM | IC50 (A549): > 50 µM | IC50 (CCRF-CEM [2]): 15.9 µM | IC50 (HCT-116 [3]): 47.1 µM | IC50 (HeLa S3): > 50 µM | EC50 (Hepatitis C virus [4]): 2050 nM | IC50 (HepG2): > 50 µM | IC50 (BJ): 36.8 µM | IC50 (U2OS): 33.1 µM | IC50 (K562): 29.7 µM | IC50 (HL-60): > 50000 nM | IC50 [5]: 14.9 µM | IC50 (HCT-116 [6]): > 50 µM | IC50 (MRC5): 37.5 µM | CC50 [7]: > 44.4 µM | EC50 (Hepatitis C virus [8]): 14.1 µM

COc1ncnc2c1c1sccc1n2[C@@H]1O[C@H](CO)[C@@H](O)[C@H]1O
IC50 [1]: 61.8 µM | IC50 (A549): 0.22 µM | BrU+ cells (%) (CCRF-CEM [9]): 34.93% | IC50 (CCRF-CEM [2]): 0.13 µM | IC50 (HCT-116 [3]): 0.13 µM | Activity (CCRF-CEM [10]): Dose-dependent effect | IC50 (HeLa S3): 0.9 µM | Activity (CCRF-CEM [11]): 75.47% | BrdU+ cells (%) (CCRF-CEM [12]): 56% | EC50 (Hepatitis C virus [4]): 950 nM | IC50 (HepG2): 0.15 µM | Activity (CCRF-CEM [13]): 50.91% | IC50 (BJ): 0.4 µM | IC50 (U2OS): 0.46 µM | Activity (CCRF-CEM [14]): 34.35% | Activity (CCRF-CEM [15]): 14.73% | Activity (CCRF-CEM [16]): 18.67% | IC50 (K562): 0.2 µM | IC50 (HL-60): 110 nM | Activity (CCRF-CEM [17]): 5.86% | pH3Ser10+ cells (%) (CCRF-CEM [18]): 1.07% | IC50 [5]: 4.05 µM | BrdU+ cells (%) (CCRF-CEM [19]): 63.58% | IC50 (HCT-116 [6]): 0.13 µM | Activity (CCRF-CEM [20]): 11.17% | Activity (CCRF-CEM [21]): 17.46% | BrU+ cells (%) (CCRF-CEM [22]): 26.27% | IC50 (MRC5): 25.2 µM | pH3Ser10+ cells (%) (CCRF-CEM [23]): 0.41% | CC50 [7]: 13.9 to 29.2 µM | EC50 (Hepatitis C virus [8]): 15 µM

OC[C@H]1O[C@@H](n2c3ccsc3c3c(-c4cc5ccccc5o4)ncnc32)[C@H](O)[C@@H]1O
IC50 [1]: 14.4 µM | IC50 (A549): 21.2 µM | IC50 (CCRF-CEM [2]): 6.86 µM | IC50 (HCT-116 [3]): 16.2 µM | IC50 (HeLa S3): 24.3 µM | EC50 (Hepatitis C virus [4]): 2100 nM | IC50 (HepG2): 4.28 µM | IC50 (BJ): 23 µM | IC50 (U2OS): 18.5 µM | IC50 (K562): 15.4 µM | IC50 (HL-60): 2380 nM | IC50 [5]: 17.9 µM | IC50 (HCT-116 [6]): 12.3 µM | IC50 (MRC5): 32.6 µM | CC50 [7]: 19.6 to 26.6 µM | EC50 (Hepatitis C virus [8]): 13.9 µM

From ChEMBL document CHEMBL4007430, “Synthesis and Cytostatic and Antiviral Profiling of Thieno-Fused 7-Deazapurine Ribonucleosides” (J Med Chem, 2017)
